Columns and labels:
LAPC4 [1] = experiment: Androgenic activity in human LAPC4 cells expressing androgen receptor assessed as induction of cell proliferation at 1 uM after 3 days by MTS assay relative to control; type: functional
Method in brief: (§1)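 LAPC-4 (AR+) cells in RPMI-1640 with 5% dextran-coated charcoal-treated FBS to remove hormones. Triplicate cultures of 10,000 cells preincubated 24 h at 37 °C, 5% CO2. Compounds from 10^-2 M DMSO stock, diluted in medium, added for 3 days (final DMSO 0.05%; vehicle controls). Growth read by MTS. Androgenicity = % proliferation minus basal set at 100%.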

[2] = target: T1, 17-beta-hydroxysteroid dehydrogenase type 3 (Rattus norvegicus) (UniProt O54939); experiment: Inhibition of 17beta-HSD3 in rat testes microsomes using [14C]-4-androstene-3,17-dione as substrate measured based on 18% of initial enzyme transformation at 0.01 uM after 2 hrs; conditions: Testis
T1 sequence (whole entry): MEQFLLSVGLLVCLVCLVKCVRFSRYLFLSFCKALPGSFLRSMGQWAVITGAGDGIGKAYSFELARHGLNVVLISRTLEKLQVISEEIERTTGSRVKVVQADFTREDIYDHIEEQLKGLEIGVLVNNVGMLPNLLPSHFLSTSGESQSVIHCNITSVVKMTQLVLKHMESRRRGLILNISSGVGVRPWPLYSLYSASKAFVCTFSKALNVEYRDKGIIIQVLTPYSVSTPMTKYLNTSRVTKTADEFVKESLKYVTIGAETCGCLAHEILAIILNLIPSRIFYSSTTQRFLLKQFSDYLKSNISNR
Method in brief: (§2)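 Rat testis microsomes: homogenate in phosphate/sucrose/EDTA buffer pH 7.5 with protease inhibitors, spun 12,500g, then pellet from 100,000g, at 4 °C. Reaction 2 h at 37 °C in 50 mM sodium phosphate pH 7.4, 20% glycerol, 1 mM EDTA, with NADPH and [14C]-Δ4-dione (50 nM). Inhibitor in DMSO. [14C]-T and substrate identified against reference steroids and quantified. Percent transformation and percent inhibition calculated.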

[3] = target: T1, 17-beta-hydroxysteroid dehydrogenase type 3 (Rattus norvegicus); experiment: Inhibition of 17beta-HSD3 in rat testes microsomes using [14C]-4-androstene-3,17-dione as substrate measured based on 18% of initial enzyme transformation at 0.1 uM after 2 hrs; conditions: Testis; method in brief: as §2
[4] = target: T1, 17-beta-hydroxysteroid dehydrogenase type 3 (Rattus norvegicus); experiment: Inhibition of 17beta-HSD3 in rat testes microsomes using [14C]-4-androstene-3,17-dione as substrate measured based on 18% of initial enzyme transformation at 1 uM after 2 hrs; conditions: Testis; method in brief: as §2
LAPC4 [5] = experiment: Androgenic activity in human LAPC4 cells expressing androgen receptor assessed as induction of cell proliferation at 0.1 uM after 3 days by MTS assay relative to control; type: functional; method in brief: as §1
[6] = target: T1, 17-beta-hydroxysteroid dehydrogenase type 3 (Rattus norvegicus); experiment: Inhibition of 17beta-HSD3 in rat testes microsomes using [14C]-4-androstene-3,17-dione as substrate measured based on 4% of initial enzyme transformation at 10 uM after 2 hrs; conditions: Testis; method in brief: as §2
[7] = target: T1, 17-beta-hydroxysteroid dehydrogenase type 3 (Rattus norvegicus); experiment: Inhibition of 17beta-HSD3 in rat testes microsomes using [14C]-4-androstene-3,17-dione as substrate measured based on 4% of initial enzyme transformation at 1 uM after 2 hrs; conditions: Testis; method in brief: as §2

Compound | Activity (LAPC4 [1]) [%] | inhibition [2] [%] | inhibition [3] [%] | inhibition [4] [%] | Activity (LAPC4 [5]) [%] | inhibition [6] [%] | inhibition [7] [%]
C[C@]12CC[C@@]3(C[C@@H]1CC[C@@H]1[C@@H]2CC[C@]2(C)C(=O)CC[C@@H]12)CN(Cc1cn(Cc2ccccc2)nn1)CC(=O)O3 | 17.7 | 5.1 | 42.2 | 85.3 | 10 |  | 
C[C@]12CC[C@@]3(C[C@@H]1CC[C@@H]1[C@@H]2CC[C@]2(C)C(=O)CC[C@@H]12)CN(Cc1ccc(I)cc1)CC(=O)O3 | 15.9 | 12.2 | 79 | 95.3 | 0.9 |  | 
COC(=O)[C@H](CC(C)C)N1C[C@]2(CC[C@@]3(C)[C@@H](CC[C@@H]4[C@@H]3CC[C@]3(C)C(=O)CC[C@@H]43)C2)OC1=O | 8.4 |  | 57.6 | 93.6 | 0 | 88.4 | 82.3
CC(C)C[C@@H]1NC[C@]2(CC[C@@]3(C)[C@@H](CC[C@@H]4[C@@H]3CC[C@]3(C)C(=O)CC[C@@H]43)C2)OC1=O | 11.1 |  | 39.4 | 84.9 | 14.5 | 83.8 | 69.3
COC(=O)CN1C[C@]2(CC[C@@]3(C)[C@@H](CC[C@@H]4[C@@H]3CC[C@]3(C)C(=O)CC[C@@H]43)C2)OC1=O | 33.8 |  | 9 |  | 11 | 80.8 | 54.6
C[C@]12CC[C@]3(CNCC(=O)O3)C[C@@H]1CC[C@@H]1[C@@H]2CC[C@]2(C)C(=O)CC[C@@H]12 | 32 |  | 0 |  | 9.7 | 82 | 44.7
C#CCN1CC2(CCCCC2)OC(=O)[C@@H]1Cc1ccccc1 | 0 | 0 | 0 | 0 | 11.1 |  | 
CC(C)C[C@@H]1C(=O)O[C@@]2(CC[C@@]3(C)[C@@H](CC[C@@H]4[C@@H]3CC[C@]3(C)C(=O)CC[C@@H]43)C2)CN1Cc1ccccc1 | 47.7 |  | 45.9 |  | 6.2 | 82.3 | 56.5
COC(=O)[C@@H](CC(C)C)N1C[C@]2(CC[C@@]3(C)[C@@H](CC[C@@H]4[C@@H]3CC[C@]3(C)C(=O)CC[C@@H]43)C2)OC1=O | 21.9 |  | 55.4 | 73.6 | 1.5 | 67.8 | 76.9
CC(C)C[C@H]1NC[C@]2(CC[C@@]3(C)[C@@H](CC[C@@H]4[C@@H]3CC[C@]3(C)C(=O)CC[C@@H]43)C2)OC1=O | 23.6 |  | 17.9 |  | 7.9 | 77.7 | 50.2
C[C@]12CCC(=O)C[C@@H]1CC[C@@H]1[C@@H]2CC[C@]2(C)[C@@H](O)CC[C@@H]12 [STANOLONE] | 51.5 |  |  |  | 28.8 |  | 
C[C@]12CC[C@@]3(C[C@@H]1CC[C@@H]1[C@@H]2CC[C@]2(C)C(=O)CC[C@@H]12)CN(Cc1ccc2ccccc2c1)CC(=O)O3 | 16.5 | 0 | 88.3 | 93.2 | 22.3 |  | 
C=CCN1CC(=O)O[C@@]2(CC[C@@]3(C)[C@@H](CC[C@@H]4[C@@H]3CC[C@]3(C)C(=O)CC[C@@H]43)C2)C1 | 11.3 | 8.4 | 48.6 | 89 | 31 |  | 
C[C@]12CC[C@]3(CN[C@@H](Cc4ccccc4)C(=O)O3)C[C@@H]1CC[C@@H]1[C@@H]2CC[C@]2(C)C(=O)CC[C@@H]12 | 36.5 |  |  |  | 3.9 | 88.2 | 75
C[C@]12CC[C@@]3(C[C@@H]1CC[C@@H]1[C@@H]2CC[C@]2(C)C(=O)CC[C@@H]12)CN(Cc1ccc(-c2cccc(C(F)(F)F)c2)cc1)CC(=O)O3 | 14.3 | 26.1 | 84.8 | 84.9 | 13.5 |  | 
C[C@]12CC[C@@]3(C[C@@H]1CC[C@@H]1[C@@H]2CC[C@]2(C)C(=O)CC[C@@H]12)CN(Cc1cccc2ccccc12)CC(=O)O3 | 9.3 | 12.8 | 79.1 | 94.5 | 3.8 |  | 
COC(=O)[C@H](Cc1ccccc1)N1C[C@]2(CC[C@@]3(C)[C@@H](CC[C@@H]4[C@@H]3CC[C@]3(C)C(=O)CC[C@@H]43)C2)OC1=O | 0 |  | 48.3 |  | 0 | 87.7 | 72.1
COC(=O)[C@@H](Cc1ccccc1)N1C[C@]2(CC[C@@]3(C)[C@@H](CC[C@@H]4[C@@H]3CC[C@]3(C)C(=O)CC[C@@H]43)C2)OC1=O | 29.2 |  | 56.1 |  | 0 | 80.8 | 74.3
C[C@]12CC[C@@]3(C[C@@H]1CC[C@@H]1[C@@H]2CC[C@]2(C)C(=O)CC[C@@H]12)CN(Cc1ccccc1)[C@@H](Cc1ccccc1)C(=O)O3 | 53.7 |  |  |  | 6.1 | 83.6 | 81
C[C@]12CC[C@@]3(C[C@@H]1CC[C@@H]1[C@@H]2CC[C@]2(C)C(=O)CC[C@@H]12)CN(Cc1ccc(C(F)(F)F)cc1C(F)(F)F)CC(=O)O3 | 27 | 18.3 | 64.1 | 89.6 | 0 |  | 
CC(C)C[C@H]1C(=O)O[C@@]2(CC[C@@]3(C)[C@@H](CC[C@@H]4[C@@H]3CC[C@]3(C)C(=O)CC[C@@H]43)C2)CN1Cc1ccccc1 | 44.2 |  | 62.9 | 93.1 | 8.4 | 87.1 | 77.3
O=C1OC2(CCCCC2)CN(Cc2cn(Cc3ccccc3)nn2)[C@H]1Cc1ccccc1 | 12.4 | 0 | 9.4 | 13.3 | 2.5 |  | 
C[C@]12CC[C@@]3(C[C@@H]1CC[C@@H]1[C@@H]2CC[C@]2(C)C(=O)CC[C@@H]12)CN(Cc1cc(C(F)(F)F)cc(C(F)(F)F)c1)CC(=O)O3 | 5.9 | 15.1 | 61.6 | 94.4 | 12 |  | 
C[C@]12CC[C@@]3(C[C@@H]1CC[C@@H]1[C@@H]2CC[C@]2(C)C(=O)CC[C@@H]12)CN(Cc1ccccc1)[C@H](Cc1ccccc1)C(=O)O3 | 50.1 |  |  |  | 9.9 |  | 61.7
C[C@]12CC[C@@]3(C[C@@H]1CC[C@@H]1[C@@H]2CC[C@]2(C)C(=O)CC[C@@H]12)CN(Cc1cccc(C(F)(F)F)c1)CC(=O)O3 | 27 | 17.7 | 54.1 | 94.2 | 0 |  | 
C[C@]12CC[C@]3(CN[C@H](Cc4ccccc4)C(=O)O3)C[C@@H]1CC[C@@H]1[C@@H]2CC[C@]2(C)C(=O)CC[C@@H]12 | 15.3 |  |  |  | 0 | 70.6 | 
C#CCN1CC(=O)O[C@@]2(CC[C@@]3(C)[C@@H](CC[C@@H]4[C@@H]3CC[C@]3(C)C(=O)CC[C@@H]43)C2)C1 | 25.5 | 0.1 | 34.1 | 80.7 | 20.1 |  | 
C[C@]12CC[C@@]3(C[C@@H]1CC[C@@H]1[C@@H]2CC[C@]2(C)C(=O)CC[C@@H]12)CN(Cc1ccccc1C(F)(F)F)CC(=O)O3 | 36.9 | 24.4 | 77.9 | 83 | 0.5 |  | 
